Experimental data pooled from the literature.
Each line is one published result; the experiments were not run side by side.
Target: MAP kinase-activated protein kinase 5 (MAPKAPK5, Homo sapiens, UniProt Q8IW41)

For `Cc1cnc(NC2CCOCC2)nc1-n1cnc(C(=O)NC(CN)c2cc(F)cc(Cl)c2)c1` (stereo not drawn), the remaining activity was 114% (enzyme activity; inhibitor; radiometric; 1 µM).
`Cn1c(=O)n(-c2ccc(C(C)(C)C#N)cc2)c2c3cc(-c4cnc5ccccc5c4)ccc3ncc21` gave a remaining activity of 93% (enzyme activity; inhibitor; 10 µM).
`Cc1nc(C2CCN(C(=O)c3ccc(OC(F)(F)F)cc3N)CC2)c2ncc(N3CCN(C)CC3)cc2n1` has a remaining binding of 94% (cell-free assay; competition with immobilised ligand; 1 µM).
With `CCN(CC)c1ccc(C2=NNC(=O)CC2C)cc1[N+](=O)[O-]` (stereo not drawn) the remaining activity was 104% (enzyme activity; inhibitor; 10 µM).
`Cc1nc(Cc2cccc(C(F)(F)F)c2)sc1-c1ccc(C(N)=O)nc1` gave a remaining binding of 100% (cell-free assay; competition with immobilised ligand; 1 µM).
`Nc1nc(Nc2ccccc2)sc1C(=O)c1c(F)cccc1F` gave a remaining activity of 63% (enzyme activity; inhibitor; 10 µM).
`COc1ccc2c(O[C@@H]3C[C@H]4C(=O)N[C@]5(C(=O)O)CC5/C=C\CCCCC[C@H](NC(=O)OC5CCCC5)C(=O)N4C3)cc(-c3csc(NC(=O)C(C)C)n3)nc2c1C` (stereo partly drawn) gave a remaining binding of 88% (cell-free assay; competition with immobilised ligand; 1 µM).
The activity vs control of `FC(F)(F)Oc1cccc(-c2cnc3ccc(-c4ccncc4)nn23)c1` is reported as 85% (enzyme activity; inhibitor; radiometric; 5 µM).
`Cc1ccc(NC(=O)c2ccc(C)c(C(F)(F)F)c2)cc1C#Cc1nn(C2CCC(O)CC2)c2ncnc(N)c12` (stereo not drawn) gave a remaining signal of 77% (cell-free assay; 10 µM).
`COc1cc(Cl)c(C(=O)N[C@@H](CN[C@H]2CC[C@@H](N)CC2)Cc2ccc(C#N)cc2)cc1-c1ccc(CN[C@H](C)c2ccc(C)cc2)o1` has a remaining activity of 89% (enzyme activity; inhibitor; 1 µM).
`Cc1ccc(Nc2nccc(N(C)c3ccc4c(C)n(C)nc4c3)n2)cc1S(N)(=O)=O` has an inhibition of 4% (enzyme activity; inhibitor; 10 µM).
For `O=C(Nc1cnn(-c2csc(C(=O)NC3COC3)c2)c1)Nc1c(F)cccc1Cl`, the remaining activity was 99.7% (enzyme activity; inhibitor; 5 µM).
For `CC/C(=N\NC(=O)NCc1cccc(O)c1)c1ccc(O)c(C)c1O`, the inhibition was -8% (enzyme activity; inhibitor; 0.1 µM).
`Oc1ccc(-c2nc(-c3ccncc3)c(-c3ccc(F)cc3)[nH]2)cc1` has a remaining signal of 102% (cell-free assay; 0.5 µM).
With `Cc1cc(C)c(-n2ccn3nc(-c4cccnc4)cc23)cc1NC(=O)c1cc(C#N)cc(S(F)(F)(F)(F)F)c1` the remaining binding was 91.7% (cell-free assay; competition with immobilised ligand; 0.1 µM).
For `COc1cc(Nc2cnc(C#N)c(O[C@H](C)CN(C)C)n2)ncc1-c1cnn(C)c1`, the remaining activity was 97% (enzyme activity; inhibitor; radiometric; 10 µM).
For `CNC(=O)Nc1ccc2c(c1)CC[C@@]21OC(=O)N(CC(=O)N(Cc2ccc(F)cc2)[C@@H](C)C(F)(F)F)C1=O`, the remaining binding was 82% (cell-free assay; competition with immobilised ligand; 1 µM).
With `CN(c1ncccc1CNc1nc(Nc2ccc3c(c2)CC(=O)N3)ncc1C(F)(F)F)S(C)(=O)=O` the inhibition was 0% (enzyme activity; inhibitor; 1 µM).
